Source: PMC2574552 (Molecular pharmacology, 2008)
Like-named read-outs stand apart in the source and are kept apart here. Blank lines part the entries; values can stand above or below the molecule they belong to.

Assays:
human mGluR4 = human mGluR4 (Homo sapiens, UniProt Q14833); test: human mGluR4/Gqi5/CHO calcium mobilization assay; assay type: cell-based; settings: for Fold shift hmGluR4/Gqi5: leftward shift of glutamate concentration-response curve at 30 μM PAM
rat mGluR4 = rat mGluR4 (Rattus norvegicus, UniProt P31423); test: rat mGluR4/GIRK thallium flux assay; assay type: cell-based; settings: for % Max rmGluR4/GIRK: maximal potentiated EC20 response vs response to maximal glutamate alone; for Fold shift rmGluR4/GIRK: leftward shift of glutamate concentration-response curve at 30 μM PAM
[1] = solubility in dosing vehicle; assay type: physicochemical
mGluR4 = settings: read-out: potency at mGluR4 in vitro; ref Marino et al., 2003; cited from earlier work
[2] = tested on: haloperidol-induced catalepsy; test: reversal of haloperidol-induced catalepsy; assay type: in vivo; settings: rat, icv
Procedure, shortened: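 Male Sprague-Dawley rats (225−255 g) carried third-ventricle cannulae. They received haloperidol 1.5 mg/kg i.p. in 0.2% lactic acid. At 2 h, cataleptic rats (staying on the bar 45−60 s; forepaw-removal latency timed) got icv either L-AP4 (100−1000 nmol/10 μl, artificial CSF), test compound (31 or 93 nmol/10 μl, aqueous vehicle pH 7.4) or vehicle. Rats were retested at 15, 30 and 60 min; 6 rats/group; Dunnett's test versus vehicle.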

[3] = tested on: reserpine-induced akinesia; test: reversal of reserpine-induced akinesia; assay type: in vivo; settings: rat, icv, reserpine 5 mg/kg s.c., 2 h pretreatment
NMDA receptor = assay type: cell-based, rat; settings: n = 5
[4] = tested on: 67 different targets including GPCRs, ion channels, and transporters; test: MDS-Pharma radioligand binding panel; settings: MDS-Pharma Services; Supplemental Table 2
rat mGluR8 = rat mGluR8 (Rattus norvegicus, UniProt P70579); test: rat mGluR8/GIRK thallium flux assay; assay type: cell-based; settings: 30 μM; glutamate EC20
Procedure, shortened: (§1)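 GIRK-coexpressing cells were plated at 15,000/well on poly-D-lysine and grown overnight at 37°C, 5% CO2. They were loaded with 1.7 μM BTC-AM for 1 h at room temperature, then buffer was exchanged. […] Fluorescence was read at 470/540 nm, at 1 Hz for 2 min after agonist. Normalised to no-compound response; mean ± S.E.M.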

rat mGluR1 = rat mGluR1 (Rattus norvegicus, UniProt P23385); test: rat mGluR1/BHK calcium fluorescence counterscreen; assay type: cell-based; settings: 30 μM; glutamate EC20
Procedure, shortened: (§2)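 Cells were plated on poly-D-lysine plates in DMEM with 10% dialysed FBS, 20 mM HEPES and 1 mM pyruvate: mGluR1/BHK at 15,000 cells/well, mGluR5/HEK at 20,000 cells/well. They were loaded with 1 μM Fluo-4 AM for 45 min at 37°C in HBSS with 20 mM HEPES and 2.5 mM probenecid. […] Peak fluorescence was taken against control and normalised to no-compound response.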

rat mGluR5 = rat mGluR5 (Rattus norvegicus, UniProt P31424); test: rat mGluR5/HEK calcium fluorescence counterscreen; assay type: cell-based; settings: 30 μM; glutamate EC20
Procedure, shortened: as §2

rat mGluR7 = rat mGluR7 (Rattus norvegicus, UniProt P35400); test: rat mGluR7/GIRK thallium flux assay; assay type: cell-based; settings: 30 μM; L-AP4 EC20
Procedure, shortened: as §1

human mGluR2 = human mGluR2 (Homo sapiens, UniProt Q14416); test: human mGluR2 GTPγS binding assay; assay type: biochemical; settings: 30 μM; glutamate EC20
Procedure, shortened: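 Nonspecific binding: 10 μM unlabelled GTPγS. Mixes shaken 60 min at room temperature, filtered, washed three times and counted by scintillation. Normalised to no-compound response; mean ± S.E.M.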

Chain of human mGluR4 (Q14833 33-912): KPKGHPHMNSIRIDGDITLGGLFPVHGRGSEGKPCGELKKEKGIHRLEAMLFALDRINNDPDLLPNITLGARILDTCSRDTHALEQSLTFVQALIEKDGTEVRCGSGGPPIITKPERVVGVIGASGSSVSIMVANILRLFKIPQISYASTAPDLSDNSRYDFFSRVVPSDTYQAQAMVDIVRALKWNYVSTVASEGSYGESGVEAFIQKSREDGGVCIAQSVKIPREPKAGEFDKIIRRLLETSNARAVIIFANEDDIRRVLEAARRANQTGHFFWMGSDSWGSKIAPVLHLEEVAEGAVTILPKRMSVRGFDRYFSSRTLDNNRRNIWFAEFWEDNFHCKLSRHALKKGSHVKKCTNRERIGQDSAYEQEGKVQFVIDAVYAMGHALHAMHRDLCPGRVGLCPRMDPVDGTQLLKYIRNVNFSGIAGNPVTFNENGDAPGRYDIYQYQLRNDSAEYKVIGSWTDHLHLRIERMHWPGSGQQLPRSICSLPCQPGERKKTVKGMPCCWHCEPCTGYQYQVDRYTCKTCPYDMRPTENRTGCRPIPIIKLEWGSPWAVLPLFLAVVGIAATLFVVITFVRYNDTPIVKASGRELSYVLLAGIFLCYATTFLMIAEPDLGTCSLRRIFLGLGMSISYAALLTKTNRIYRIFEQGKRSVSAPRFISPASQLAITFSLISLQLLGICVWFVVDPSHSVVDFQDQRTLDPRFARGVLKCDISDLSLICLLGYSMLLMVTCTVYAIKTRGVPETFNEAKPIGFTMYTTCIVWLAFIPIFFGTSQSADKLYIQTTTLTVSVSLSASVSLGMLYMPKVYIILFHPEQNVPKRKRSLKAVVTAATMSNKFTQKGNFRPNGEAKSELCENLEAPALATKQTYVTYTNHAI
Chain of rat mGluR4 (P31423 33-912): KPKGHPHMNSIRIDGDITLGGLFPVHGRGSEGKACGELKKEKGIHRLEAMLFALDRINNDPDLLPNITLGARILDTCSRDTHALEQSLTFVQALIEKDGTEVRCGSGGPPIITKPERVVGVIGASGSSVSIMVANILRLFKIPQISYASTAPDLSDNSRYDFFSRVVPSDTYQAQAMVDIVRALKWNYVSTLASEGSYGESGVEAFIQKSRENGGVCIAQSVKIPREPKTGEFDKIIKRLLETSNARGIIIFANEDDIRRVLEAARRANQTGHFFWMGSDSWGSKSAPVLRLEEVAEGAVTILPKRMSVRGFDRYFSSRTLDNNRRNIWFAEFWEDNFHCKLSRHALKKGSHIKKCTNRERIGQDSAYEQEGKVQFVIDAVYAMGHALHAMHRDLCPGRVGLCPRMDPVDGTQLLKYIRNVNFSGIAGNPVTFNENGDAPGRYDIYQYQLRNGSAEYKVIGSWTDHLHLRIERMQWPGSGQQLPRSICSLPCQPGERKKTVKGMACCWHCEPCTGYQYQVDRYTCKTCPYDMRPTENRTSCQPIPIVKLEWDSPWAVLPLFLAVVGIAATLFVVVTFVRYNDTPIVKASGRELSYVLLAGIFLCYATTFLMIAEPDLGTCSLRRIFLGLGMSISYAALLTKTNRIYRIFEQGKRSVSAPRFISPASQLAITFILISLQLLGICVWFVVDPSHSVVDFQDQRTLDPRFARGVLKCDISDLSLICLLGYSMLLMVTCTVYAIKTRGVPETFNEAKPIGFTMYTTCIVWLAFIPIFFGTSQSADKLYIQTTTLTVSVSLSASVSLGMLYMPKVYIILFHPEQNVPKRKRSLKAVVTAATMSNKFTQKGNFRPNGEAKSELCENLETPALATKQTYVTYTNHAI
Chain of rat mGluR5 (P31424 21-1203): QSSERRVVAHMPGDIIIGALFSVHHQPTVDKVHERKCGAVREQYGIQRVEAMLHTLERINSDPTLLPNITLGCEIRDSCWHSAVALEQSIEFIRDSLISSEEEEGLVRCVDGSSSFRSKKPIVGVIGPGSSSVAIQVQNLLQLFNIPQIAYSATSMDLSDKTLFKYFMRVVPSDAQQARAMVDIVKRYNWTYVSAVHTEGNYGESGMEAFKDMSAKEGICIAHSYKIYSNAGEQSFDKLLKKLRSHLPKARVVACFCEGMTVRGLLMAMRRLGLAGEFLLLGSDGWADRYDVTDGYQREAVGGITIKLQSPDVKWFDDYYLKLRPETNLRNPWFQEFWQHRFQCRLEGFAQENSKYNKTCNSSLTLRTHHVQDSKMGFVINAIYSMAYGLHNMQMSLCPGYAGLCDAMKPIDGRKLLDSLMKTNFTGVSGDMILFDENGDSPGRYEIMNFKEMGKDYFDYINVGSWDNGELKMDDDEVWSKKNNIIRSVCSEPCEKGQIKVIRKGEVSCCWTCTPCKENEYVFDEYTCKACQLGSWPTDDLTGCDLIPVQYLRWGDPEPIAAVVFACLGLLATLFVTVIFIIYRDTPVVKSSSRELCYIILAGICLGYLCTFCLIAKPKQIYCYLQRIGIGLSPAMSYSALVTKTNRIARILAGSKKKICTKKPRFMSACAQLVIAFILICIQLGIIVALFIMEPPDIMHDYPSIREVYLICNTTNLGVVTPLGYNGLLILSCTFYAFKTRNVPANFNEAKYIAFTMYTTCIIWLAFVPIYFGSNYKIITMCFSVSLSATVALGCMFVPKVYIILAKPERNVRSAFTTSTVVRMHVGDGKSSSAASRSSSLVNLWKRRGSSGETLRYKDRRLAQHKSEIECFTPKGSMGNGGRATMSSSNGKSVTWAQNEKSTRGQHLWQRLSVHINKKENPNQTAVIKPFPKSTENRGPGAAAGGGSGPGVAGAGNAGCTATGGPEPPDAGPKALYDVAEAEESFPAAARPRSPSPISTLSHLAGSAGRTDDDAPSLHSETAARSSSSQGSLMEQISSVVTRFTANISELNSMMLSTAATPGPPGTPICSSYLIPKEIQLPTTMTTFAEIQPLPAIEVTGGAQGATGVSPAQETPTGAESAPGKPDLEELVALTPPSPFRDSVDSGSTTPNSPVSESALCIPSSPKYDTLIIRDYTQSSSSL
Chain of rat mGluR8 (P70579 34-908): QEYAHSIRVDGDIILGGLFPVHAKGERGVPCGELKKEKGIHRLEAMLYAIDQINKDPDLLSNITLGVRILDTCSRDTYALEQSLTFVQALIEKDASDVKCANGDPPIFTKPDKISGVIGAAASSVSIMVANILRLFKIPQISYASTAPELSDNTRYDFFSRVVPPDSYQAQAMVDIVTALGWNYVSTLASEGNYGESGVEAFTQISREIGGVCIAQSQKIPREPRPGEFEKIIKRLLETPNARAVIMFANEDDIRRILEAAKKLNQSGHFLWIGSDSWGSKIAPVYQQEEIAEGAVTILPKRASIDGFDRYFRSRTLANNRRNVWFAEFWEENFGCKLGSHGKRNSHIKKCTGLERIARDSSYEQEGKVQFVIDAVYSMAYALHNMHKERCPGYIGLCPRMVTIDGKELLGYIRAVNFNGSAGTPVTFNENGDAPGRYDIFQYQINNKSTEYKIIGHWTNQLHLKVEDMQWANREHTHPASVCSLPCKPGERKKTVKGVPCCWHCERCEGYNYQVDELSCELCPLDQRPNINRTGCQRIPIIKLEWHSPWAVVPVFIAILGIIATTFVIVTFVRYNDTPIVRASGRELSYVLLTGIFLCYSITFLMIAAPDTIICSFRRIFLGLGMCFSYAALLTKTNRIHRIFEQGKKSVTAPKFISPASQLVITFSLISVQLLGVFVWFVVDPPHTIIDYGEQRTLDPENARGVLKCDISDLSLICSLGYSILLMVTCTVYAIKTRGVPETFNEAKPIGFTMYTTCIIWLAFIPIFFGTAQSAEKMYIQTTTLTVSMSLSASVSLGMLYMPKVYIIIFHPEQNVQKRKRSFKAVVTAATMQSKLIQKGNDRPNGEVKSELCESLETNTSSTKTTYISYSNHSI
Chain of human mGluR2 (Q14416 19-872): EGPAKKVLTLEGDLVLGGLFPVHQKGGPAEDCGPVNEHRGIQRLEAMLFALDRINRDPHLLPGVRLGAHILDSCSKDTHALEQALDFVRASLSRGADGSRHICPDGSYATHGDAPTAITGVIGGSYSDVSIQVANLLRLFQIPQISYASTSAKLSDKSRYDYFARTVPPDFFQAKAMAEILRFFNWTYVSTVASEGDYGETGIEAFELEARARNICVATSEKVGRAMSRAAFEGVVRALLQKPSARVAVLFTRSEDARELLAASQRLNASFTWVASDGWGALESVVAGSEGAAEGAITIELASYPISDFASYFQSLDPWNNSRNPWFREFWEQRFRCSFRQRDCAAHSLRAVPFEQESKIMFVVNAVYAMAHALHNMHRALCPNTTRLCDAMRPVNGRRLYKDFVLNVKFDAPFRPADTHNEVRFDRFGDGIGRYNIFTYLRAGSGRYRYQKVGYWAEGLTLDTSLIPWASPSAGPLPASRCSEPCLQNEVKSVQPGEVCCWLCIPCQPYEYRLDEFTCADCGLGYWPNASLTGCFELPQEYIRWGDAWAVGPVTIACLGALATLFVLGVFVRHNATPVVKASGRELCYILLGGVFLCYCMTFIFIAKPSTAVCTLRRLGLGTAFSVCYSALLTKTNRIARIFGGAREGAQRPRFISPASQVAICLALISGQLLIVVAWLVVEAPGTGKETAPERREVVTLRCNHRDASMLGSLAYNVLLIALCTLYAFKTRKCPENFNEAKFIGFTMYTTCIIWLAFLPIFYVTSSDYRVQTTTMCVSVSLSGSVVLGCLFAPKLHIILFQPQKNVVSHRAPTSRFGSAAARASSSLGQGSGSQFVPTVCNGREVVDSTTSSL

Molecule: O=C(O)C1CCCCC1C(=O)Nc1cc(Cl)cc(Cl)c1 [(1R, 2S)]
potency and efficacy of single cis-enantiomers (human mGluR4; mGluR4, assay not specified, data not shown): equal potency and efficacy

EC50 (rat mGluR4): 9200 ± 1200 nM
Molecule: N[C@@H](CCC(=O)O)C(=O)O [glutamate, L-glutamate, reference compound]

Molecule: N-Phenyl-7-(hydroxyimino)cyclopropa[b]chromen-1a-carboxamide [PHCCC, reference compound]
maximal agonist response, percent of the maximal glutamate response (rat mGluR4; compound alone, no glutamate, observed at 30 μM): −2.3±2.0%
% Max rmGluR4/GIRK (rat mGluR4): 120.3±4.4%
solubility in vehicle ([1]; vehicle for icv administration): only soluble in vehicles containing high concentrations of DMSO or other relatively toxic vehicles
EC50 (mGluR4): ~4000 nM

Fold shift rmGluR4/GIRK (rat mGluR4): 2.5±0.5 fold
Fold shift hmGluR4/Gqi5 (human mGluR4): 3.0±0.3 fold
Molecule: O=C(O)[C@@H]1CCCC[C@H]1C(=O)Nc1cc(Cl)cc(Cl)c1 (racemic) [VU0155040, (±)-trans-2-(3,5-Dichlorophenylcarbamoyl)cyclohexanecarboxylic acid]

Molecule: N[C@@H](CCP(=O)(O)O)C(=O)O [L-AP4, L-(+)-2-amino-4-phosphonobutryic acid, reference compound]
haloperidol-induced catalepsy ([2]; 100−1000 nmol, dose-dependent, haloperidol 1.5 mg/kg i.p.): significantly decreased
reversal of reserpine-induced akinesia ([3]; 300 and 1000 nmol): significant reversals of akinesia

Molecule: C[C@@H](CN1CCC(Cc2ccccc2)CC1)[C@@H](O)c1ccc(O)cc1 [Ro25−6981, (αR,βS)-α-(4-hydroxyphenyl)-β-methyl-4-(phenylmethyl)-1-piperidinepropanol, reference compound]
peak amplitude of NMDAR currents (NMDA receptor; 1 μM, p < 0.003): 53.1 ± 8.5 % of control

Molecule: O=C(Nc1cc(Cl)cc(Cl)c1)[C@H]1CCCC[C@H]1C(=O)O (racemic) [VU0155041, (±)-cis-2-(3,5-Dicholorphenylcarbamoyl)cyclohexanecarboxylic acid]
effect on radioligand binding at 67 targets [4]: no effect on binding at any target examined
Fold shift rmGluR4/GIRK (rat mGluR4): 4.7±0.4 fold
EC50 (rat mGluR4; read-out: potency at rat mGluR4 (GIRK assay), potentiation of EC20 glutamate): 693 ± 140 nM
Fold shift hmGluR4/Gqi5 (human mGluR4): 6.4±0.7 fold
haloperidol-induced catalepsy ([2]; doses of 31 and 92 nmol, effects still present 30 min after infusion): significantly decrease
amplitude of NMDA receptor currents (NMDA receptor; 10 μM, p > 0.3): 106.3 ± 5.8 % of control
solubility in vehicle [1]: soluble in an aqueous vehicle
reversal of reserpine-induced akinesia ([3]; 316 nmol): significant reversal of akinesia

Molecule: O=C(O)C1CCCCC1C(=O)Nc1cc(Cl)cc(Cl)c1 (centres unmarked) [Compound 2h, 2-(3,5-Dichlorophenylcarbamoyl)cyclohexanecarboxylic acid]
EC50 (rat mGluR4): 560 ± 100 nM
Fold shift rmGluR4/GIRK (rat mGluR4): 7.7±0.6 fold
% Max rmGluR4/GIRK (rat mGluR4): 107.6±6.3%
EC50 (human mGluR4): 750 ± 200 nM
response to compound alone in calcium assay (human mGluR4; 10 μM, absence of glutamate, trace from original HTS): small calcium response
Fold shift hmGluR4/Gqi5 (human mGluR4): 6.5±1.0 fold
improved potency compared to PHCCC (human mGluR4; mGluR4 PAM potency relative to PHCCC): approximately 8 fold
% Max hmGluR4/Gqi5 (human mGluR4; maximal potentiated EC20 response vs response to maximal glutamate alone): 120.0±6.7%
potentiation of EC20 agonist response, mGluR8 (rat mGluR8): did not potentiate
potentiation of EC20 agonist response, mGluR1 (rat mGluR1): did not potentiate
potentiation of EC20 agonist response, mGluR5 (rat mGluR5): did not potentiate
potentiation of EC20 agonist response, mGluR7 (rat mGluR7): did not potentiate
potentiation of EC20 agonist response, mGluR2 (human mGluR2): did not potentiate
